The results in this text go back to ChEMBL document CHEMBL2331243, “Discovery and mechanism study of SIRT1 activators that promote the deacetylation of fluorophore-labeled substrate” (J Med Chem, 2013).

Changes are numbered by the printed parent chain. The source made the active and inactive calls. The calls are words filed in the database; no cut-off is given here.

The target in data set [1] is NAD-dependent protein deacetylase sirtuin-1 (Homo sapiens, UniProt Q96EB6, V445A). The experiment in a line: Activation of SIRT1 V445A mutant (unknown origin). The method, boiled down: (§1)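 His-tagged SIRT1 Q345A or V445A mutants were made by site-directed mutagenesis and expressed in E. coli, Ni-NTA purified. They were assayed under the same screening conditions as wild type: 750 μM NAD⁺, 31.25 μM ac-RHKK_ac-AMC, pH 8.0 Tris buffer, trypsin release of AMC, ex 340 / em 490 nm. Compounds came from 3-fold DMSO dilutions. EC1.5 (50% activity increase) was taken from a dose–response fit.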
Sequence of NAD-dependent protein deacetylase sirtuin-1 (Homo sapiens, UniProt Q96EB6, V445A) (Q96EB6 2-747 V445A limits assumed): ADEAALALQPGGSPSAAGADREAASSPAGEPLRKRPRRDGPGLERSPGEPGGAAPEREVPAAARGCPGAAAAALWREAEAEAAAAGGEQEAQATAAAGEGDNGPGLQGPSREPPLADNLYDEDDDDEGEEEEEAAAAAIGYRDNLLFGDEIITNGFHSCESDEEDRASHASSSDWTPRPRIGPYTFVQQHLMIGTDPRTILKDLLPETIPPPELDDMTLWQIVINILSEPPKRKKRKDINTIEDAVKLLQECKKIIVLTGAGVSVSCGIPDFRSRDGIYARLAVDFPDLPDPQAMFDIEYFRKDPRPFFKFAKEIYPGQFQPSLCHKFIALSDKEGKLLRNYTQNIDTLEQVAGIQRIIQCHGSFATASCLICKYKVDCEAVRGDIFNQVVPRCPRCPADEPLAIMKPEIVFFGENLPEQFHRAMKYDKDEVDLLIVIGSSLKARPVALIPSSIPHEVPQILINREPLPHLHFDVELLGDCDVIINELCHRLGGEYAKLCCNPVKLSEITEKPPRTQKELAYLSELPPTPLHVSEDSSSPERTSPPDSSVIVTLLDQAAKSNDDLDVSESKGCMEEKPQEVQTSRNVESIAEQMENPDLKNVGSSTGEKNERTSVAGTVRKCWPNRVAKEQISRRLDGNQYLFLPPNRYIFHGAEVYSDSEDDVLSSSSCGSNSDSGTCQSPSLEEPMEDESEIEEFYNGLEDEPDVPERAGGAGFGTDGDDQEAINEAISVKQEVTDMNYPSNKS

The target in data set [2] is NAD-dependent protein deacetylase sirtuin-1 (Homo sapiens, UniProt Q96EB6, Q345A). The experiment in a line: Activation of SIRT1 Q345A mutant (unknown origin). An outline of the steps: as §1
Sequence of NAD-dependent protein deacetylase sirtuin-1 (Homo sapiens, UniProt Q96EB6, Q345A) (Q96EB6 2-747 Q345A limits assumed): as the sequence (Q96EB6 2-747 V445A limits assumed) above, with Q344A, A444V counted along it
For data set [3], the target named is T1, NAD-dependent protein deacetylase sirtuin-1 (Homo sapiens) (UniProt Q96EB6).
T1 sequence (whole entry): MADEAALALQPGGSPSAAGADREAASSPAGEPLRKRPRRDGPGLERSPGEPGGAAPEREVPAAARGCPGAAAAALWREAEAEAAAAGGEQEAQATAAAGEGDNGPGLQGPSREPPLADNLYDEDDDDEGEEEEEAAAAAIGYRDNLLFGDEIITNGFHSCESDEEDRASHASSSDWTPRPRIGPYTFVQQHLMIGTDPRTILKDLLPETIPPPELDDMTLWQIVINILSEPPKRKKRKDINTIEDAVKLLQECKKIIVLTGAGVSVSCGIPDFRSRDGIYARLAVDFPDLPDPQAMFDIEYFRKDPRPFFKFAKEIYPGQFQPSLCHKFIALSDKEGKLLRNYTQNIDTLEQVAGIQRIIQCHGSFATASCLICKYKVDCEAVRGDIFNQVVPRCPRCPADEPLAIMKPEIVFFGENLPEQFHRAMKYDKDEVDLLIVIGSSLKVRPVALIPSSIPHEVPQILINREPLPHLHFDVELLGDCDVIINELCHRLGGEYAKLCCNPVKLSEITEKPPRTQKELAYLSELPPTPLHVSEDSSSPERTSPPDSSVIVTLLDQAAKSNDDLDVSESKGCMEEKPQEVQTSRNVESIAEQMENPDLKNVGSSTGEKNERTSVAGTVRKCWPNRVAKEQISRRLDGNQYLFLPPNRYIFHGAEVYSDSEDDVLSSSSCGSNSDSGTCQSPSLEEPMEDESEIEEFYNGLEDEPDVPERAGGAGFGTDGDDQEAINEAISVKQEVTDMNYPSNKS
Kind of data set: Activation of N-terminal His6-tagged SIRT1 (156 to 664 amino acid residues) (unknown origin) expressed in Escherichia coli BL21(DE3) using ac-RHKKac-AMC as substrate at 50 uM after 45 mins by fluorimetric analysis relative to control. An outline of the steps: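 Fluorogenic deacetylation screen: 1 μM SIRT1 with 750 μM NAD⁺ and 31.25 μM ac-RHKK_ac-AMC in Tris buffer (25 mM Tris, 137 mM NaCl, 2.7 mM KCl, 1 mM MgCl₂, pH 8.0). Compounds at 50 μM from DMSO stocks; DMSO alone as blank. Trypsin then releases AMC from deacetylated peptide; fluorescence read at 340/490 nm.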

Data set [4] concerns the target T2, NAD-dependent protein deacetylase sirtuin-1 (Homo sapiens, UniProt Q96EB6).
T2 sequence (Q96EB6 whole entry): T1 sequence (whole entry)
The experiment in a line: Activation of N-terminal His6-tagged SIRT1 (156 to 664 amino acid residues) (unknown origin) expressed in Escherichia coli BL21(DE3) using ac-RHKKac-AMC as substrate after 45 mins by fluorometric analysis.

Data set [5] can be described thus: Stability of the compound in cultured medium assessed as compound remaining at 100 uM after 30 mins. The class given is physicochemical. As to conditions: 6 h, in the assay text read “after 6 hrs” for “after 30 mins”. The method, boiled down: (§2)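 MCF-7 cells were exposed to 100 μM compound for 0–360 min. Medium and acetonitrile-treated washed cells were collected separately at each time point. Compound spiked into fresh cell-free medium and handled the same way served as control. Samples were centrifuged and quantified by reversed-phase HPLC.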

Data set [6] has as its target T1, NAD-dependent protein deacetylase sirtuin-1 (Homo sapiens). The experiment in a line: Activation of SIRT1 in human MCF7 cells assessed as reduction in doxorubicin-induced acetyl-p53 level at 60 uM after 6 hrs by Western blotting analysis. The class given is cell-based. The method, boiled down:
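MCF-7 cells were seeded at 1 × 10⁵ per well in DMEM with 10% FCS and grown 24 h at 37 °C, 5% CO₂. Graded compound concentrations were added together with 0.1 μM TSA and 5 μM doxorubicin for 6 h. Lysate (50 μg protein) was run on a 9% gel and blotted with an anti-acetyl-p53 (Lys382) polyclonal antibody at 4 °C overnight, then HRP anti-rabbit IgG with chemiluminescence.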
In general terms: Immunoblotting shows a protein as a band on a membrane.

The test system of data set [7] is MCF7. The experiment in a line: Drug uptake in human MCF7 cells at 100 uM measured at 30 mins. The class given is ADME, cell-based. Particulars: mcf7, 0.5 h. An outline of the steps:
as §2

Data set [8] in a line: Stability of the compound in cultured medium at 100 uM after 30 mins. The class given is physicochemical. Particulars: 0.5 h. The method, boiled down:
as §2

Data set [9] is described as follows: Stability of the compound in fresh cell medium at 100 uM after 120 mins. The class given is physicochemical. Particulars: 2 h. The method, boiled down: as §2
Data set [10] has as its system NAD-dependent protein deacetylase sirtuin-1 (Homo sapiens), Q96EB6 [UNDEFINED MUTATION]. Kind of data set: Ratio of EC50 for SIRT1 V445A mutant (unknown origin) to EC50 for wild type SIRT1 (unknown origin).
The test system is the same in data set [11]. The experiment in a line: Ratio of EC50 for SIRT1 Q345A mutant (unknown origin) to EC50 for wild type SIRT1 (unknown origin).
The subject of data set [12] is T3, NAD-dependent protein deacetylase sirtuin-1 (Homo sapiens), Q96EB6 [Q345A].
T3 sequence (whole entry): T1 sequence (whole entry) with Q345A
The experiment in a line: Activation of SIRT1 Q345A mutant (unknown origin) at 10 uM relative to control.

For data set [13], the system named is T4, NAD-dependent protein deacetylase sirtuin-1 (Homo sapiens), Q96EB6 [V445A].
T4 sequence (whole entry): T1 sequence (whole entry) with V445A
Kind of data set: Activation of SIRT1 V445A mutant (unknown origin) at 10 uM relative to control.

For orientation: EC50 means the concentration at which the effect is half-maximal. In the case of `O=C(N/N=C/c1cc(Br)c(O)c(Br)c1O)c1ccc2cc(Br)ccc2c1`, the EC50 in data set [1] was found to be 4.8 µM; in data set [2], 12.2 µM; in [4], 2.7 µM. The max activation was 647% in [3], 237% in data set [12] and 353% in [13]. For the same molecule, the figures for the Stability in data set [5], in data set [8] and in [9] were 20 µM, “Stable” and “Stable”, respectively. In addition, in [6], the result was inactive. In addition, the Drug uptake result in [7] was “Active”. Further, the results for the Ratio EC50 in [10] and in data set [11] were 2 and 4, respectively.
